The values that follow come from ChEMBL document CHEMBL5653631, “A Potent and Selective ULK1 Inhibitor Suppresses Autophagy and Sensitizes Cancer Cells to Nutrient Stress” (iScience, 2018).

Experiment [1] deals with Cyclin-dependent kinase 9 (Homo sapiens) (UniProt P50750). Kind of experiment: Inhibition of human recombinant CDK9 at 500 nM related to control ULK1.
Experiment [2] deals with Serine/threonine-protein kinase VRK2 (Homo sapiens) (UniProt Q86Y07). Put plainly: Inhibition of human recombinant VRK2 at 500 nM in presence of ATP by radiometric assay relative to control.
Chain of Serine/threonine-protein kinase VRK2 (Homo sapiens) (Q86Y07 whole entry): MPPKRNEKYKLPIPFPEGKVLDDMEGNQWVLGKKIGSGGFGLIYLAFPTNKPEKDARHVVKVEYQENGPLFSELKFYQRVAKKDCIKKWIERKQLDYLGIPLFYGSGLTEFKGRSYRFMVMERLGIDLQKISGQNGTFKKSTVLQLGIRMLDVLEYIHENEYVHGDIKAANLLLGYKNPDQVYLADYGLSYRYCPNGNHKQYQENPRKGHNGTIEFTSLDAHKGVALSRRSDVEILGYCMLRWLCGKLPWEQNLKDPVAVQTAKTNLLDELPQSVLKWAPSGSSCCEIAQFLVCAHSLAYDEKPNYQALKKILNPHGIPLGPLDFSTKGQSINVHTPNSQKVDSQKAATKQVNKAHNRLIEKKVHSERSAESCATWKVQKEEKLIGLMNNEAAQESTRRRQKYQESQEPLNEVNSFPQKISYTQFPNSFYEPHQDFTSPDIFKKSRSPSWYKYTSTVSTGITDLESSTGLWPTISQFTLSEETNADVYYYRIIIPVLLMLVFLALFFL
For experiment [3], the target named is T1, Serine/threonine-protein kinase Nek1 (Homo sapiens) (UniProt Q96PY6).
T1 sequence (whole entry): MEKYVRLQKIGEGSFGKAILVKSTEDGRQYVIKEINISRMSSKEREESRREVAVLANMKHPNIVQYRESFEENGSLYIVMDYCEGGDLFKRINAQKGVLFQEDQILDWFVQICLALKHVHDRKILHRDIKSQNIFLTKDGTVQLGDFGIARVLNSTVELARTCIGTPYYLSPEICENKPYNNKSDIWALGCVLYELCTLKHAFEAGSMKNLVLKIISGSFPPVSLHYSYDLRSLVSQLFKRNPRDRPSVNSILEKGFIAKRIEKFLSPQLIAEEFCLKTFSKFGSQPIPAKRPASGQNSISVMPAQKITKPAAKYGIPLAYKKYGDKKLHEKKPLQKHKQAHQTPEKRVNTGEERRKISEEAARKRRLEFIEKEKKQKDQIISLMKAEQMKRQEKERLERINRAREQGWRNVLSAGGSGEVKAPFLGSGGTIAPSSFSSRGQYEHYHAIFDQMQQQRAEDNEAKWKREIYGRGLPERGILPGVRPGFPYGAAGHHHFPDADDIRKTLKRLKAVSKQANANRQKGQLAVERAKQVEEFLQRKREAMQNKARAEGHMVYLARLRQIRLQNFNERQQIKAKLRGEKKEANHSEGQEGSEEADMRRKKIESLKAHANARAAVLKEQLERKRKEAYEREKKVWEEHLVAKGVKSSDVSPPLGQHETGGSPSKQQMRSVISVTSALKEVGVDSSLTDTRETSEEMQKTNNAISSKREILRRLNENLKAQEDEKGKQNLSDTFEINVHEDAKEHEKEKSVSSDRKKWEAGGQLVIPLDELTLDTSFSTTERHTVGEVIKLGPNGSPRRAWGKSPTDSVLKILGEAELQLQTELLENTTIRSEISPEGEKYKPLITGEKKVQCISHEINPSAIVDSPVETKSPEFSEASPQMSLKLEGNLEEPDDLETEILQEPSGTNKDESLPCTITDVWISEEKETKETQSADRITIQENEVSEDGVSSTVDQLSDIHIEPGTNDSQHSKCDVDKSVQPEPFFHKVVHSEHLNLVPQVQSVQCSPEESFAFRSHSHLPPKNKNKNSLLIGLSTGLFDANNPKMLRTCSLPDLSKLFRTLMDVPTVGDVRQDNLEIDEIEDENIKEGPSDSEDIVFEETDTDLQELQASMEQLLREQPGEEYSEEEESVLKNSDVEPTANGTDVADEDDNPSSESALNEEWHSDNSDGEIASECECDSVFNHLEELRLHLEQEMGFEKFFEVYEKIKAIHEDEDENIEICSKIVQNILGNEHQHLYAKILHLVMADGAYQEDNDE
Put plainly: Inhibition of human recombinant NEK1 at 500 nM in presence of ATP by radiometric assay relative to control.

Experiment [4] has as its target T2, Serine/threonine-protein kinase BRSK2 (Homo sapiens) (UniProt Q8IWQ3).
T2 sequence (whole entry): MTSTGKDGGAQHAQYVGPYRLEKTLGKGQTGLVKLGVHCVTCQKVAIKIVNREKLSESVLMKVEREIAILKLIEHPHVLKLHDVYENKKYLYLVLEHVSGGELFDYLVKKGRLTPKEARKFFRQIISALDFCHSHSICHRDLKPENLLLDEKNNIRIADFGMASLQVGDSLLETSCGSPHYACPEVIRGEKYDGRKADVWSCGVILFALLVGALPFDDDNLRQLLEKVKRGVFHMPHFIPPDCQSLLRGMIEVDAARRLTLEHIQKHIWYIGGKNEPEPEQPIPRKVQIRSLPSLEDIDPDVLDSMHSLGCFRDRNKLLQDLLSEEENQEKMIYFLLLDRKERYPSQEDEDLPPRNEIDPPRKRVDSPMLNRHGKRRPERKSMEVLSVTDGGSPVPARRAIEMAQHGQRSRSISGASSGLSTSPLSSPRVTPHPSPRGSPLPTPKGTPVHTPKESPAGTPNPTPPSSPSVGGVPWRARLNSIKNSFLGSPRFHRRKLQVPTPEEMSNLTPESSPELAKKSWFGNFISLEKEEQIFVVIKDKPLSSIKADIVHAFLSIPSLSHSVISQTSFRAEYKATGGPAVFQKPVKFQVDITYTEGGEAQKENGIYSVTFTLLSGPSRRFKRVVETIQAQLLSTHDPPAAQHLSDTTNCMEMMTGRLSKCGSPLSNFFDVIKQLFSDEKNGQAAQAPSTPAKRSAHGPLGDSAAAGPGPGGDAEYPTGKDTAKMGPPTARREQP
Put plainly: Inhibition of human recombinant BRSK2 at 15 nM in presence of ATP by radiometric assay relative to control. In a few lines: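 Recombinant human kinase panel (327 kinases) run as radiometric activity assays, each kinase in duplicate at one compound concentration. Activity remaining expressed relative to vehicle control; percent inhibition taken as 100% minus % activity remaining.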

Experiment [5] deals with MAP kinase-activated protein kinase 3 (Homo sapiens) (UniProt Q16644). Kind of experiment: Inhibition of human recombinant MAPKAPK3 at 15 nM in presence of ATP by radiometric assay relative to control.
Chain of MAP kinase-activated protein kinase 3 (Homo sapiens) (Q16644 whole entry, looked up): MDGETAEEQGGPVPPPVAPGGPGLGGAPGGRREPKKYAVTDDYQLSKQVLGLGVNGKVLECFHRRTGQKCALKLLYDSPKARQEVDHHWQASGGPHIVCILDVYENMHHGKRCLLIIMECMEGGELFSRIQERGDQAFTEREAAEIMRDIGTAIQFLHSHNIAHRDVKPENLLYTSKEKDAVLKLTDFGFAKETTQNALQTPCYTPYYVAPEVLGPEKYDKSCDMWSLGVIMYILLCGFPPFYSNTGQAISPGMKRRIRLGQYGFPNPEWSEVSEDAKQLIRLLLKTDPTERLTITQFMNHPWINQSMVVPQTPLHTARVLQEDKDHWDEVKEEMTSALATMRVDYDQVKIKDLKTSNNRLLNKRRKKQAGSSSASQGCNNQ
Experiment [6] has as its target Serine/threonine-protein kinase pim-1 (Homo sapiens) (UniProt P11309). Kind of experiment: Inhibition of human recombinant PIM1 at 15 nM related to control ULK1.

Chain of Serine/threonine-protein kinase pim-1 (Homo sapiens) (P11309 whole entry, looked up): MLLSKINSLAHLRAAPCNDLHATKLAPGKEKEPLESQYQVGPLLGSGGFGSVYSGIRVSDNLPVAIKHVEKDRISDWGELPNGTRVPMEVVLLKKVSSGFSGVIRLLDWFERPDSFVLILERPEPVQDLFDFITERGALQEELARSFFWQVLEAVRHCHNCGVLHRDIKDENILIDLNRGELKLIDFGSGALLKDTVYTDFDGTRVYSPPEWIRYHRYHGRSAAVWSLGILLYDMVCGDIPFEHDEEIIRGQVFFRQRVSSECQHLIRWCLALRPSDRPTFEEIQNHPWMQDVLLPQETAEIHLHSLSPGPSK
Chain of Cyclin-dependent kinase 9 (Homo sapiens) (P50750 whole entry): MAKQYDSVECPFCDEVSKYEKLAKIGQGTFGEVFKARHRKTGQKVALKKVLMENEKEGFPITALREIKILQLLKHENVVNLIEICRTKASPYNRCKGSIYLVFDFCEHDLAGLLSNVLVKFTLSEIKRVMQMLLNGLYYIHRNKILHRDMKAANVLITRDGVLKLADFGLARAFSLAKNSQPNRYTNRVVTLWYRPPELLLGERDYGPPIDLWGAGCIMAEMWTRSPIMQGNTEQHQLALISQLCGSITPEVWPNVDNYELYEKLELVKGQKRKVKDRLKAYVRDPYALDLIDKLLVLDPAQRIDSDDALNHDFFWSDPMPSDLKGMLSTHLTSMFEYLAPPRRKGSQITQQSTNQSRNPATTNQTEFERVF

Broadly, the inhibition is the percentage by which the read-out fell short of the control. On to `CNC(=O)c1ccccc1Oc1nc(Nc2cc(OC)c(OC)c(OC)c2)ncc1Br`, for which the fold change (FC) in experiment [1] was 0.04. In addition, the inhibition in experiment [2] was 23%; in experiment [3], 8%.
Regarding `CC(C)[C@H](NC(=O)c1cc(-c2cnn3cc(-c4ccc(OCCN5CCCCC5)cc4)cnc23)cs1)C(F)(F)F`, the inhibition was found to be 25% in experiment [4] and 0% in experiment [5]. Moreover, in experiment [6], the fold change (FC) was found to be 0.16.
